Source: PubChem BioAssay (several laboratories)
MC4R antagonist = antagonists of human melanocortin 4 receptor (MC4R); P32245; AID 540295; 360,000 compounds, 0.48% hits; inhibition, % at 6.5 µM; MC4R-expressing cells, MTII-stimulated cAMP, LANCE TR-FRET;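 active = inhibition above its plate's cutoff, the mean of tested wells on that plate plus 3 SD, cut at about 29% in these data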;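 note: 0% = Melanotan II alone and 100% = Melanotan II plus saturating MCL0020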
Target sequence (P32245 whole entry, looked up): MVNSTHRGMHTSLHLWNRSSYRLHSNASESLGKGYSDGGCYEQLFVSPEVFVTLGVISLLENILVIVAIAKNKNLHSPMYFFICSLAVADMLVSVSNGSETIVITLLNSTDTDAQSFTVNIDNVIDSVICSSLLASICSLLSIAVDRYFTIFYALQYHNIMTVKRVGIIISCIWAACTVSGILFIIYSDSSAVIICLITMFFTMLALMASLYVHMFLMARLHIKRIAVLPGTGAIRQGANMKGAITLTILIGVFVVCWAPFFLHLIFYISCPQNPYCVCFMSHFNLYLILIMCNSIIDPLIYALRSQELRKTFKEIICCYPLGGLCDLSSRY
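Assay system: U2OS-MC4R stable cell line; Also added: Melanotan II; Technique: Eu-cAMP/anti-cAMP TR-FRET, emission 671 nm; Times: 30-min compound, 1-h challenge, 1-h detection, room temperature.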
Exocytosis inh = lytic granule exocytosis inhibition. TALL-104 LAMP-1 surface exposure, flow cytometry; cells stimulated with thapsigargin and PMA. inhibition, % at 10 µM. 360,000 compounds, 0.66% hits;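 active = inhibition above about 55%, limit read from the data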
MC4R ag barr = activates human MC4R beta-arrestin recruitment; P32245; U2OS MC4R beta-arrestin complementation, luminescence; percent of melanotan II response, DMSO zero; activation, % at 8.9 µM; 360,000 compounds, 0.98% hits;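 active = activation above a per-plate cutoff, the mean activation of sample wells on that plate plus 3 SD, cut at about 8% in these data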
Myeloid diff 2 = myeloid differentiation induction. ER-HoxA9 myeloid progenitors, lysozyme-GFP differentiation, flow cytometry. 360,000 compounds, 1% hits. calls only at 10 µM. AID 624256;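 active = normalized GFP-positive differentiation at or above the plate's own cutoff, the solvent-only control mean plus 3 SD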;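 note: cells exposed to compound for four days before flow analysis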
EBI2 antag = blocks human EBI2 receptor beta-arrestin signaling. inhibition, % at 5 µM. AID 651636. 360,000 compounds, 0.81% hits. P32249. EBI2 beta-arrestin recruitment, luminescence, 7a,25-OHC stimulated; in the data active = inhibition above about 38%;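 note: enzyme fragment complementation signal reports receptor beta-arrestin coupling in cells; 0% = agonist plus DMSO wells and 100% = wells without agonist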
Target sequence (P32249 whole entry, looked up, the tested form may be a part): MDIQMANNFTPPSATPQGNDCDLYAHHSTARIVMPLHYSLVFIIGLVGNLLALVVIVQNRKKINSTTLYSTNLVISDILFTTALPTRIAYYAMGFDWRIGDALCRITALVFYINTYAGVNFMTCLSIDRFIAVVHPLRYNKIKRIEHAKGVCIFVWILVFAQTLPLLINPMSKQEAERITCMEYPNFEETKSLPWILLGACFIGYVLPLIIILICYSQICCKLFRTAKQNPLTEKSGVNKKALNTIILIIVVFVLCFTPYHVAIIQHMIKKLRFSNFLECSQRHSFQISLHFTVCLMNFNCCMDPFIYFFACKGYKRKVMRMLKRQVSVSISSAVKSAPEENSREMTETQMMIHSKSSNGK
* = called active by the depositor; i = inactive; ? = inconclusive; / = no result given; + = active, no number. Most compounds without a hit are left out; they make up all but 3.7% or so of the library.

SMILES | MC4R antagonist | Exocytosis inh | MC4R ag barr | Myeloid diff 2 | EBI2 antag
CCCN(CCC)c1ccc(/C=C/c2ccc3cc(OCC)ccc3n2)cc1 | 14.0 | 18.5 | 0.1 | + | 36.7
O=C(C1CCN(S(=O)(=O)c2cccc3nsnc23)CC1)N1CCc2ccccc21 | 5.0 | -0.2 | -0.5 | i | 5.0
CC(=O)C1CCC2C3C=CC4=CC(=O)CCC4(C)C3CCC12C (stereo not drawn) | -1.8 | -4.3 | 0.0 | i | 7.1
O=C(N/N=C/c1cc([N+](=O)[O-])ccc1O)C1CC1 | -0.6 | -0.5 | -4.9 | i | 61.5*
CCOC(=O)C1=C(COC(=O)CCOc2cc(C)ccc2C)NC(=O)NC1C (stereo not drawn) | 4.8 | 12.8 | -2.3 | i | -17.4
COc1cc(/C=C/c2nc(-c3ccccc3O)n[nH]2)cc(OC)c1OC | 0.8 | 98.1* | -0.7 | ? | 29.4
CCC[C@@H](CN1CCC[C@H]1CN1C(N)=NC[C@@H]1Cc1ccccc1)N1C[C@@H](Cc2ccccc2)N(CCCC2CCCC2)C1=N | 9.1 | -4.4 | 1.6 | i | 13.8
COc1ccc([C@H]2C(C#N)=C([S-])N[C@](C)(O)[C@@H]2[n+]2ccccc2)cc1 | 3.8 | 0.8 | -0.2 | + | -9.2
Cc1cccc(-n2ncc3c(N4CCCC4)ncnc32)c1 | 3.6 | -0.3 | -1.5 | i | 7.8
CCOC(=O)Cn1c(=N)n(CCOc2ccc3ccccc3c2)c2ccccc21 | -5.2 | 21.1 | 9.6* | i | -2.1
O=C(C1CCC1)N1CCN(S(=O)(=O)c2ccc(Br)cc2Cl)CC1 | 3.4 | 0.8 | -0.2 | i | 6.5
NC(=O)COC(=O)CSc1ccc2ccccc2c1 | -0.2 | 6.6 | -1.7 | i | -2.7
Cc1cc(C)c2[nH]c(C)c(CN3CCCCCC3)c(=O)c2c1 | 6.1 | 1.2 | -0.2 | + | 0.3
Cc1ccccc1-c1nc2ccccc2c(=O)n1/N=C/c1ccccc1[N+](=O)[O-] | -0.3 | 66.9* | -5.2 | i | -1.8
c1ccc2c(c1)NCC1CCCN21 (stereo not drawn) | -8.2 | -7.4 | -2.4 | + | -4.9
Cc1nc2ncnn2c(C)c1Cc1cccc(C(F)(F)F)c1 | -2.1 | -2.7 | -0.2 | + | -5.8
Cc1ccccc1OCc1nc2ccccc2c(=O)n1/N=C/c1cn[nH]c1-c1ccc(Br)cc1 | 1.4 | 6.8 | 1.1 | i | -5.1
C[C@H](CO)N1C[C@H](C)[C@H](CN(C)C(=O)NC2CCCCC2)Oc2ncc(Br)cc2C1=O | 5.9 | 3.2 | 2.4 | + | -4.4
COc1ccc(C(=O)N2CCN(S(=O)(=O)c3ccc(C)cc3C)CC2)cc1S(=O)(=O)N1CCOCC1 | 0.0 | -8.5 | -1.5 | i | 14.5
O=C(Nc1ccc(Br)c(C(F)(F)F)c1)c1ccccc1 | 3.6 | 8.0 | 0.9 | i | -12.5
Cc1cccc(N2C(N)=NC(N)=NC23CCCCC3)c1 | -3.2 | 3.2 | -1.1 | + | 8.4
CC(C)CNC(=O)NC(=O)CSc1nc2ccccc2n1CC(C)C | 4.8 | 3.2 | 0.7 | i | -0.3
O=C(CSc1nnnn1-c1cccc(O)c1)NC1CC1 | 7.2 | 2.5 | -4.5 | i | -6.1
O=C(CCc1nnc2n(CCc3ccccc3)c(=O)c3ccccc3n12)NCCCN1CCCCC1 | -0.6 | 0.3 | -0.5 | i | 2.9
Cc1[nH]c2ccccc2c1/C=N/Nc1ccc([N+](=O)[O-])cc1 | 4.5 | -2.2 | -5.8 | + | 41.8*
SMILES | MC4R antagonist | Exocytosis inh | MC4R ag barr | Myeloid diff 2 | EBI2 antag
CCOc1cc(/C=C(\C#N)C(=O)Nc2cccc(C(=O)O)c2)ccc1OCc1ccccc1Cl | 8.8 | 80.9* | -1.4 | i | -27.9
COCCN(C(=O)CSc1nc2ccc(Cl)cc2[nH]1)c1c(N)n(Cc2ccccc2)c(=O)[nH]c1=O | -0.2 | -0.5 | -2.5 | i | -8.9
COc1ccc(-c2cccc(-c3cc(=O)oc4cc(OC)cc(OC)c34)c2)cc1 | -22.7 | 0.7 | -1.7 | ? | 22.0
COc1ccc(N2CCN(C(=O)C(=O)c3cn(CC(=O)N4CCOCC4)c4ccccc34)CC2)cc1 | -1.3 | -6.9 | -1.6 | i | 2.3
CC(=O)c1cccc(NC(=O)C(C)OC(=O)c2ccc3ncsc3c2)c1 (stereo not drawn) | 4.6 | -0.9 | 2.4 | + | 9.6
Cc1cc(C)cc(OCC(=O)OC/C(O)=C(\C#N)c2nc3ccccc3[nH]2)c1 | -4.6 | -6.3 | 13.6* | i | -14.5
Cc1ccc(NC(=O)c2cc(S(=O)(=O)N3CCOCC3)cn2C)cc1F | 13.6 | -3.4 | 0.1 | i | 14.4
Cc1ccccc1-n1ncc(C(C)NC(=O)c2ccco2)c1C (stereo not drawn) | 3.8 | -0.5 | -0.9 | i | 7.4
CC1NC(=O)c2cccnc2-n2c1nc1cc(F)c(F)cc1c2=O (stereo not drawn) | 3.9 | -1.7 | 0.8 | i | -9.0
COc1ccccc1C(=O)Nc1nc2cc3c(cc2s1)OCCO3 | -0.1 | -1.7 | 0.0 | + | 30.6
COC(=O)c1sc2ncccc2c1OCc1ccc(Cl)cc1 | 5.2 | -5.2 | 8.8* | i | 25.7
O=C(N/N=C/c1cc(Cl)ccc1O)c1ccc(Br)cc1 | 15.4 | 6.2 | -0.1 | ? | 47.7*
COc1ccc(C2/C(=C(/O)c3ccccc3)C(=O)C(=O)N2c2ccccn2)cc1OC (stereo not drawn) | -6.3 | 1.6 | -1.8 | i | -3.7
CN(C)S(=O)(=O)c1cccc(NC(=O)CN2C(=O)NC(Cc3ccccc3)C2=O)c1 (stereo not drawn) | 11.2 | -0.8 | -2.1 | i | 1.6
O=C(c1ccc(Cl)cc1)c1cnc(Nc2ccccc2Cl)s1 | 7.3 | -1.7 | 9.9* | i | -19.8
COc1cccc(OCCOCCN(C)CCO)c1 | 1.7 | -3.5 | -1.5 | + | -2.4
O=C(N/N=C\c1cc(Br)ccc1O)c1ccc(S(=O)(=O)N2CCCCC2)cc1 | 9.5 | -3.0 | 1.2 | i | 58.2*
CC(C)C[C@@H](CN1CCCC1CN1C(=S)NC[C@@H]1Cc1ccc(O)cc1)N1C[C@H](Cc2ccc(O)cc2)N(CC2CCCCCC2)C1=S (stereo partly drawn) | 13.5 | 56.3* | 0.8 | i | 30.0
COc1ccc(NC(=O)c2cc(S(=O)(=O)N3CCc4ccccc43)cn2C)c(OC)c1 | 2.1 | -1.4 | -0.2 | i | 66.3*
COc1ccc(CN2C(=O)C(C)Nc3ncnc(N4CCN(c5ccccc5)CC4)c32)cc1 (stereo not drawn) | 4.8 | 15.3 | -3.2 | i | 32.8
COc1ccc(-c2[nH]ncc2N=Nc2cc(C)cc(C)c2)cc1 | 11.2 | 8.8 | -1.3 | + | 8.5
NC(Cc1ccccc1)c1csc(Nc2nncc3ccccc23)n1 (stereo not drawn) | 1.4 | 11.5 | 2.2 | i | -4.6
CCc1ccc(NC(=O)[C@H](Cc2ccccc2)NC(=O)C2CCN(C(=O)[C@@H](N)CC(C)C)CC2)cc1 | 3.0 | -3.3 | -1.7 | i | -2.2
CN(CC1CCCO1)S(=O)(=O)c1ccc(C(=O)NCc2ccccc2)cc1 (stereo not drawn) | 14.9 | 1.5 | -0.3 | i | 11.8
